In ChEMBL document CHEMBL3585265, “Bacteria-Derived Compatible Solutes Ectoine and 5α-Hydroxyectoine Act as Intestinal Barrier Stabilizers to Ameliorate Experimental Inflammatory Bowel Disease” (J Nat Prod, 2015):
Active and inactive are the calls of the source. No cut-off for these calls is given here.

Key:
Rattus norvegicus [1] = experiment: Toxicity in Wistar rat assessed as effect on colonic GSH level at 100 mg/kg, po qd administered for 1 week by spectrophotometric analysis; assay type: organism-based, Colon; conditions: in vivo, 168 h
Outline: (§1)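 Normal male Wistar rats (150–200 g) underwent the same rectal procedure with saline in place of TNBS. They received water or 100 mg/kg compound orally once daily for 1 week and were killed 24 h after the last dose. The distal 8 cm colon was weighed and homogenized 10% (w/v) in ice-cold bidistilled water. Body weight was taken before instillation and before necropsy.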

Rattus norvegicus [2] = experiment: Toxicity in Wistar rat assessed as effect on colonic ICAM1 level at 100 mg/kg, po qd administered for 1 week by ELISA; assay type: organism-based, Colon; conditions: in vivo, 168 h; outline: as §1
Rattus norvegicus [3] = experiment: Toxicity in Wistar rat assessed as decrease in Hsp70 level at 100 mg/kg, po qd administered for 1 week by ELISA; assay type: organism-based; conditions: in vivo, 168 h; outline: as §1
Rattus norvegicus [4] = experiment: Toxicity in Wistar rat assessed as decrease in Hsp70 level at 50 to 300 mg/kg, po qd administered for 1 week starting 48 hrs post TNBS induction by ELISA; assay type: organism-based; conditions: in vivo
Outline: (§2)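 TNBS colitis in male Wistar rats: 100 mg/kg TNBS in 0.25 mL 50% ethanol, instilled 8 cm into the colon after a 36 h fast. Oral dosing in 1 mL per 200 g rat. Rats were killed 24 h after the last dose. The distal 8 cm colon was rinsed in ice-cold saline and homogenized 10% (w/v) in ice-cold bidistilled water. Mean of ≥6 animals ± SEM.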

Rattus norvegicus [5] = experiment: Toxicity in Wistar rat assessed as effect on body weight at 100 mg/kg, po qd administered for 1 week; assay type: organism-based; conditions: in vivo, 168 h; outline: as §1
Rattus norvegicus [6] = experiment: Toxicity in Wistar rat assessed as effect on colon mass index at 100 mg/kg, po qd administered for 1 week; assay type: organism-based; conditions: in vivo, 168 h; outline: as §1
Rattus norvegicus [7] = experiment: Toxicity in Wistar rat assessed as effect on myeloperoxidase activity at 100 mg/kg, po qd administered for 1 week by spectrophotometric analysis; assay type: organism-based; conditions: in vivo, 168 h; outline: as §1
Rattus norvegicus [8] = experiment: Toxicity in Wistar rat assessed as effect on TNF-alpha level at 100 mg/kg, po qd administered for 1 week by ELISA; assay type: organism-based; conditions: in vivo, 168 h; outline: as §1
Rattus norvegicus [9] = experiment: Toxicity in Wistar rat assessed as effect on IL-1beta level at 100 mg/kg, po qd administered for 1 week by ELISA; assay type: organism-based; conditions: in vivo, 168 h; outline: as §1
Rattus norvegicus [10] = experiment: Anti-colitis activity in Wistar rat assessed as suppression of TNBS-induced body weight reduction at 50 to 300 mg/kg, po qd administered for 1 week starting 48 hrs post TNBS induction; assay type: functional, organism-based
Outline: (§3)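 Male Wistar rats (150–200 g) were fasted 36 h, then given 100 mg/kg TNBS in 0.25 mL 50% ethanol rectally under light ether, with the catheter tip 8 cm from the anus. Oral dosing was in 1 mL per 200 g rat. Rats were killed 24 h after the last dose. Body weight was taken before induction and before necropsy. Ulcer area in the distal 8 cm colon was measured planimetrically (cm2). Colon mass index is colon weight/body weight (mg/g). Mean of ≥6 animals ± SEM.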

Rattus norvegicus [11] = experiment: Anti-colitis activity in Wistar rat assessed as reduction of TNBS-induced ulcerative area at 50 to 300 mg/kg, po qd administered for 1 week starting 48 hrs post TNBS induction (reference value: 4.9 cm2); assay type: functional; outline: as §3
Rattus norvegicus [12] = experiment: Anti-colitis activity in Wistar rat assessed as reduction of TNBS-induced colon mass index at 100 mg/kg, po qd administered for 1 week starting 48 hrs post TNBS induction (reference value: 7.9 mg/g); assay type: functional; outline: as §3
Rattus norvegicus [13] = experiment: Anti-colitis activity in Wistar rat assessed as reduction of TNBS-induced myeloperoxidase activity at 100 mg/kg, po qd administered for 1 week starting 48 hrs post TNBS induction by spectrophotometric analysis; assay type: functional, organism-based
Rattus norvegicus [14] = experiment: Anti-colitis activity in Wistar rat assessed as suppression of TNBS-induced reduction of colonic GSH level at 50 to 300 mg/kg, po qd administered for 1 week starting 48 hrs post TNBS induction by spectrophotometric analysis; assay type: functional, organism-based
Outline: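 TNBS colitis in male Wistar rats: 100 mg/kg TNBS in 0.25 mL 50% ethanol given rectally. Colon was taken 24 h after the last oral dose and homogenized 10% (w/v) in ice-cold water. Homogenate was deproteinized with ice-cold 5% sulfosalicylic acid and spun at 3000 rpm for 20 min; GSH was read spectrophotometrically in the supernatant. Mean of ≥6 animals ± SEM.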

Rattus norvegicus [15] = experiment: Anti-colitis activity in Wistar rat assessed as suppression of TNBS-induced colonic TNF-alpha level at 50 to 300 mg/kg, po qd administered for 1 week starting 48 hrs post TNBS induction by ELISA; assay type: functional, organism-based
Outline: (§4)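 TNBS/ethanol colitis in male Wistar rats, as described; oral once-daily treatment for 1 week beginning 48 h post-induction, sacrifice 24 h after final dose. Distal 8 cm colon excised, rinsed in ice-cold saline, homogenized 10% (w/v) in ice-cold bidistilled water; aliquot assayed for TNF-α and IL-1β by ELISA. At least 6 animals per group, mean ± SEM.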

Rattus norvegicus [16] = experiment: Anti-colitis activity in Wistar rat assessed as suppression of TNBS-induced colonic IL-1beta level at 50 to 300 mg/kg, po qd administered for 1 week starting 48 hrs post TNBS induction by ELISA; assay type: functional, organism-based; outline: as §4
Rattus norvegicus [17] = experiment: Anti-colitis activity in Wistar rat assessed as suppression of TNBS-induced fecal calprotectin level at 100 mg/kg, po qd administered for 1 week starting 48 hrs post TNBS induction by ELISA; assay type: functional, organism-based
Outline: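 Feces were collected before sacrifice from 4 randomly chosen TNBS-colitis rats per group, suspended 1:10 in extraction buffer and incubated 90 min at room temperature. Calprotectin (S100A8/S100A9) was measured by ELISA, with samples incubated 90 min at room temperature. Samples were run in duplicate and medians taken.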

Rattus norvegicus [18] = experiment: Anti-colitis activity in Wistar rat assessed as suppression of TNBS-induced body weight reduction at 300 mg/kg, po qd administered for 1 week starting 48 hrs post TNBS induction; assay type: functional, organism-based
Outline: (§5)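 Adult male Wistar rats (150−200 g), fasted 36 h, received 0.25 mL 50% (v/v) ethanol containing 100 mg/kg TNBS, instilled 8 cm into colon under light ether. Oral dosing (water vehicle, 1 mL per 200 g) once daily for 1 week from 48 h; sacrifice 24 h after last dose. Body weight recorded before induction and before necropsy. Distal 8 cm colon weighed; mass index as mg/g body weight. n ≥ 6, mean ± SEM.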

Rattus norvegicus [19] = experiment: Anti-colitis activity in Wistar rat assessed as reduction of TNBS-induced colon mass index at 300 mg/kg, po qd administered for 1 week starting 48 hrs post TNBS induction; assay type: functional, organism-based; outline: as §5
Rattus norvegicus [20] = experiment: Anti-colitis activity in Wistar rat assessed as suppression of TNBS-induced reduction of colonic GSH level at 300 mg/kg, po qd administered for 1 week starting 48 hrs post TNBS induction by spectrophotometric analysis; assay type: functional, organism-based
Outline: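 Colitis induced rectally with 100 mg/kg TNBS in 50% ethanol; oral dosing daily for 1 week from 48 h later. Colon homogenate (10% w/v, ice-cold water) deproteinized with ice-cold 5% sulfosalicylic acid, centrifuged 3000 rpm 20 min; supernatant used for spectrophotometric reduced glutathione estimation. n ≥ 6, mean ± SEM.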

Rattus norvegicus [21] = experiment: Toxicity in Wistar rat assessed as decrease in Hsp70 level at 300 mg/kg, po qd administered for 1 week starting 48 hrs post TNBS induction by ELISA; assay type: organism-based; conditions: in vivo; outline: as §2
Rattus norvegicus [22] = experiment: Anti-colitis activity in Wistar rat assessed as reduction of TNBS-induced colon mass index at 50 mg/kg, po qd administered for 1 week starting 48 hrs post TNBS induction (reference value: 7.9 mg/g); assay type: functional; outline: as §3
Rattus norvegicus [23] = experiment: Anti-colitis activity in Wistar rat assessed as reduction of TNBS-induced myeloperoxidase activity at 50 mg/kg, po qd administered for 1 week starting 48 hrs post TNBS induction by spectrophotometric analysis; assay type: functional, organism-based; outline: as §2
Rattus norvegicus [24] = experiment: Anti-colitis activity in Wistar rat assessed as suppression of TNBS-induced colonic TNF-alpha level at 50 to 100 mg/kg, po qd administered for 1 week starting 48 hrs post TNBS induction by ELISA; assay type: functional, organism-based; outline: as §2
Rattus norvegicus [25] = experiment: Anti-colitis activity in Wistar rat assessed as suppression of TNBS-induced colonic IL-1beta level at 50 to 100 mg/kg, po qd administered for 1 week starting 48 hrs post TNBS induction by ELISA; assay type: functional, organism-based; outline: as §2

Structure (SMILES)	Activity (Rattus norvegicus [1])	Activity (Rattus norvegicus [2])	Activity (Rattus norvegicus [3])	Activity (Rattus norvegicus [4])	Activity (Rattus norvegicus [5])	Activity (Rattus norvegicus [6])	Activity (Rattus norvegicus [7])	Activity (Rattus norvegicus [8])	Activity (Rattus norvegicus [9])	Activity (Rattus norvegicus [10])	Activity (Rattus norvegicus [11]) [cm2]	Activity (Rattus norvegicus [14])	Activity (Rattus norvegicus [17])	other results
CC1=NC[C@H](O)[C@@H](C(=O)O)N1	Non-toxic	Non-toxic	Toxic	Toxic	Non-toxic	Non-toxic	Non-toxic	Non-toxic	Non-toxic	–	–	–	–	–
CC1=N[C@H](C(=O)O)CCN1	Non-toxic	Non-toxic	Toxic	Toxic	Non-toxic	Non-toxic	Non-toxic	Non-toxic	Non-toxic	Active	1.2	inactive	Active	Activity (Rattus norvegicus [12]): 4.3 mg/g; Activity (Rattus norvegicus [13]): Active; Activity (Rattus norvegicus [15]): Active; Activity (Rattus norvegicus [16]): Active
O=C(O)c1cc(/N=N/c2ccc(S(=O)(=O)Nc3ccccn3)cc2)ccc1O [SULFASALAZINE]	–	–	–	–	–	–	–	–	–	–	–	–	–	Activity (Rattus norvegicus [18]): Active; Activity (Rattus norvegicus [19]): Active; Activity (Rattus norvegicus [20]): inactive; Activity (Rattus norvegicus [21]): Toxic
CC1=N[C@H](C(=O)O)[C@@H](O)CN1	–	–	–	–	–	–	–	–	–	Active	1.3	inactive	Active	Activity (Rattus norvegicus [22]): 4 mg/g; Activity (Rattus norvegicus [23]): Active; Activity (Rattus norvegicus [24]): Active; Activity (Rattus norvegicus [25]): Active
